Experimental data taken from ChEMBL document CHEMBL1132381, “Pyrrolidine-3-carboxylic acids as endothelin antagonists. 4. Side chain conformational restriction leads to ET(B) selectivity” (J Med Chem, 1999).

Assays:
[1] = biological target: T1, Endothelin receptor type B (Homo sapiens, UniProt P24530); test: Binding affinity towards human Endothelin B receptor (hET -B)
T1 sequence (P24530 whole entry): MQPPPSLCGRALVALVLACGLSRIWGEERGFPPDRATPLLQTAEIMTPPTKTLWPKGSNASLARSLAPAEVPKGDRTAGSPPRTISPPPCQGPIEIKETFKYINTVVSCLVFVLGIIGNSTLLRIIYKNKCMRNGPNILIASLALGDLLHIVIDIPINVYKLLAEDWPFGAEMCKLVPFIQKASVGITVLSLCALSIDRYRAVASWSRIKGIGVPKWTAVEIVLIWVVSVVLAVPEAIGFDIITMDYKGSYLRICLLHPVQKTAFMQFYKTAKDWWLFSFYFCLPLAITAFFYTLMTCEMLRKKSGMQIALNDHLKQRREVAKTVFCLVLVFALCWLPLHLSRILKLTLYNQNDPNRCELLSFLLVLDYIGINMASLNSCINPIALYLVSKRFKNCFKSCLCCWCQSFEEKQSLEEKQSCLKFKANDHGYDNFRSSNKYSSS

[2] = biological target: T2, Endothelin-1 receptor (Homo sapiens, UniProt P25101); test: Binding affinity towards human Endothelin A receptor (hET -A)
T2 sequence (P25101 whole entry): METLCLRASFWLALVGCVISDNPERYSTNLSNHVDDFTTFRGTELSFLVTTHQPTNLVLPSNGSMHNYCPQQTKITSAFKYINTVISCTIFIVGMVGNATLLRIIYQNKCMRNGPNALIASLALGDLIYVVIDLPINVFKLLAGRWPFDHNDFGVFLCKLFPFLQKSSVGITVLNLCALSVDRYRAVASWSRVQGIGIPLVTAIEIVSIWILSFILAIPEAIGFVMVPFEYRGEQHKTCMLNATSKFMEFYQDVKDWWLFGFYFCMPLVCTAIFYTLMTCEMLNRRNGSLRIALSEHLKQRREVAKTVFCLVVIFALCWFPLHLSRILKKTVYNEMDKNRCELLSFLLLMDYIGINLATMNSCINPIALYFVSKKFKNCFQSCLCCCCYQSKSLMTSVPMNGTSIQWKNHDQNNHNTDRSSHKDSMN

[3] = biological target: Endothelin receptor, ET-A/ET-B (Homo sapiens) (UniProt P24530+P25101); test: Ratio of binding affinity towards hETA to hETB; type: protein assay
Method in brief: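 Ratio of IC50 values from two CHO membrane binding assays. Both run 3 h at 25 °C over 11 concentrations, 10^-10 to 10^-5 M, in duplicate, with at least 2 determinations each.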

[4] = Compound was evaluated for the biological half-life when administered through intravenous route; type: ADME, organism-based; conditions: in vivo
[5] = system: CHO; test: Antagonistic activity was measured by ET receptor mediated hydrolysis of inositol phosphates; type: functional, cell-based; conditions: Cricetulus griseus
Method in brief: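 Inositol phosphate hydrolysis in human ETB-transfected CHO cells. Confluent cells labeled with 5 μCi/well [3H]myoinositol, then held 60 min at 37 °C in HEPES saline buffer with protease inhibitors and 10 mM LiCl. Compounds added, then 1 nM ET-1 challenge for 30 min at 37 °C. Total inositol phosphates measured; agonist activity assessed in the same run.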

[6] = species: Rattus norvegicus; test: Clearance role of ET-B evaluated in terms of increase in circulating levels of ET-1 in rats; type: functional
[7] = species: Rattus norvegicus; test: Clearance role of ET-B evaluated in terms of increase in mean arterial pressure (MAP) in rats; type: functional, Artery
[8] = Oral bioavailability in rat; conditions: in vivo
[9] = Compound was evaluated for area under curve when administered through oral route to rat; conditions: in vivo
[10] = system: Rattus norvegicus; test: Oral bioavailability in rat
[11] = Oral bioavailability in rat; conditions: in vivo; remark: listed apart in the source
[12] = Compound was evaluated for area under curve when administered through oral route in rat; conditions: in vivo

Row | IC50 [1] [nM] | IC50 [2] [nM] | Ratio [3] | Structure (SMILES) | also measured
1 | 2700 | 160 | 0.06 | COc1ccc([C@H]2[C@H](C(=O)O)[C@@H](c3ccc4c(c3)OCO4)CN2CC(=O)Nc2cc(C)cc(C)c2)cc1 | 
2 | 16 | 33 | 2 | COc1ccc([C@H]2[C@H](C(=O)O)[C@@H](c3ccc4c(c3)OCO4)CN2CC(=O)Nc2c(C)cccc2C)cc1 | 
3 |  |  | 250 | CCOc1ccc([C@H]2[C@H](C(=O)O)[C@@H](c3ccc4c(c3)OCO4)CN2CC(=O)Nc2c(CC)cccc2CC)cc1 (stereo in doubt; 31) [listing 1 of 2 here] | 
4 | 6.4 | 8200 |  | CCCOc1ccc([C@H]2[C@H](C(=O)O)[C@@H](c3ccc4c(c3)OCO4)CN2CC(=O)Nc2c(CC)cccc2CC)cc1 (stereo in doubt; 38) [A-192621] | half-life [4]: 5 h; IC50 [5]: 0.65 nM; ET-1 level [6]: 19 pg/mL; MAP [7]: 150 mmHg; bioavailability [8]: 35%; AUC [9]: 2500 ng·h/mL
5 |  |  | 4400 | CCc1cccc(CC)c1NC(=O)CN1C[C@H](c2ccc3c(c2)OCO3)[C@@H](C(=O)O)[C@@H]1c1ccc(OCCOC)cc1 (stereo in doubt; 39) [listing 1 of 2 here] | bioavailability [10]: 9%
6 | 74 | 25 | 0.3 | COc1ccc([C@H]2[C@H](C(=O)O)[C@@H](c3ccc4c(c3)OCO4)CN2CC(=O)Nc2ccc(C)cc2C)cc1 | 
7 | 10 | 61 | 6 | COc1ccc([C@H]2[C@H](C(=O)O)[C@@H](c3ccc4c(c3)OCO4)CN2CC(=O)Nc2c(Br)cccc2Br)cc1 | 
8 |  |  | 280 | CCOc1ccc([C@H]2[C@H](C(=O)O)[C@@H](c3ccc4c(c3)OCO4)CN2CC(=O)Nc2c(CC)cccc2CC)cc1 (stereo in doubt; 37) [listing 1 of 2 here] | 
9 | 460 | 12 | 0.03 | CCCc1cccc(CCC)c1NC(=O)CN1C[C@H](c2ccc3c(c2)OCO3)[C@@H](C(=O)O)[C@@H]1c1ccc(OC)cc1 | 
10 | 5.8 | 200 | 34 | CCc1cccc(OC)c1NC(=O)CN1C[C@H](c2ccc3c(c2)OCO3)[C@@H](C(=O)O)[C@@H]1c1ccc(OC)cc1 | 
11 | 600 | 190 | 0.3 | CCc1cccc(CC)c1N(C)C(=O)CN1C[C@H](c2ccc3c(c2)OCO3)[C@@H](C(=O)O)[C@@H]1c1ccc(OC)cc1 | 
12 | 0.8 | 22 | 24 | CCc1cc(F)cc(CC)c1NC(=O)CN1C[C@H](c2ccc3c(c2)OCO3)[C@@H](C(=O)O)[C@@H]1c1ccc(OC)cc1 | 
13 | 57 | 16 | 0.3 | COc1ccc([C@H]2[C@H](C(=O)O)[C@@H](c3ccc4c(c3)OCO4)CN2CC(=O)Nc2c(OC)cccc2OC)cc1 | 
14 | 6.9 | 1500 | 220 | CCc1cccc(CC)c1NC(=O)CN1C[C@H](c2ccc3c(c2)OCO3)[C@@H](C(=O)O)[C@@H]1c1ccc(OC(C)C)cc1 | 
15 | 1.4 | 45 |  | CCc1cccc(CC)c1NC(=O)CN1C[C@H](c2ccc3c(c2)OCO3)[C@@H](C(=O)O)[C@@H]1c1ccc(OC)cc1 (stereo in doubt; 19) [listing 1 of 2 here] | 
16 | 0.27 | 89 |  | CCc1cccc(CC)c1NC(=O)CN1C[C@H](c2ccc3c(c2)OCO3)[C@@H](C(=O)O)[C@@H]1c1ccc(OC)cc1 (stereo in doubt; 36) [listing 1 of 2 here] | half-life [4]: 6.4 h; bioavailability [11]: 49%; AUC [12]: 3900 ng·h/mL
17 | 3.8 | 11000 | 3000 | CCc1cccc(CC)c1NC(=O)CN1C[C@H](c2ccc3c(c2)OCO3)[C@@H](C(=O)O)[C@@H]1c1ccc(CCOC)cc1 | 
18 | 3.6 | 910 |  | CCOc1ccc([C@H]2[C@H](C(=O)O)[C@@H](c3ccc4c(c3)OCO4)CN2CC(=O)Nc2c(CC)cccc2CC)cc1 (stereo in doubt; 31) [listing 2 of 2 here] | 

Row | IC50 [1] [nM] | IC50 [2] [nM] | Ratio [3] | Structure (SMILES) | also measured
19 | 44 | 840 | 19 | CCc1cc(C(=O)O)cc(CC)c1NC(=O)CN1C[C@H](c2ccc3c(c2)OCO3)[C@@H](C(=O)O)[C@@H]1c1ccc(OC)cc1 | 
20 | 0.85 | 3700 |  | CCc1cccc(CC)c1NC(=O)CN1C[C@H](c2ccc3c(c2)OCO3)[C@@H](C(=O)O)[C@@H]1c1ccc(OCCOC)cc1 (stereo in doubt; 39) [listing 2 of 2 here] | half-life [4]: 2.6 h; AUC [9]: 650 ng·h/mL
21 |  |  | 1300 | CCCOc1ccc([C@H]2[C@H](C(=O)O)[C@@H](c3ccc4c(c3)OCO4)CN2CC(=O)Nc2c(CC)cccc2CC)cc1 (stereo in doubt; 38) | 
22 |  |  | 32 | CCc1cccc(CC)c1NC(=O)CN1C[C@H](c2ccc3c(c2)OCO3)[C@@H](C(=O)O)[C@@H]1c1ccc(OC)cc1 (stereo in doubt; 19) [listing 2 of 2 here] | 
23 |  |  | 820 | CCCOc1ccc([C@H]2[C@H](C(=O)O)[C@@H](c3ccc4c(c3)OCO4)CN2CC(=O)Nc2c(CC)cccc2CC)cc1 (stereo in doubt; 32) | 
24 | 4 | 15 | 4 | CCc1cccc(C)c1NC(=O)CN1C[C@H](c2ccc3c(c2)OCO3)[C@@H](C(=O)O)[C@@H]1c1ccc(OC)cc1 | 
25 | 12 | 9900 |  | CCCOc1ccc([C@H]2[C@H](C(=O)O)[C@@H](c3ccc4c(c3)OCO4)CN2CC(=O)Nc2c(CC)cccc2CC)cc1 (stereo in doubt; 32) [A-192621] | 
26 |  |  | 330 | CCc1cccc(CC)c1NC(=O)CN1C[C@H](c2ccc3c(c2)OCO3)[C@@H](C(=O)O)[C@@H]1c1ccc(OC)cc1 (stereo in doubt; 36) [listing 2 of 2 here] | 
27 | 1.5 | 10 | 7 | CCc1cc(CC)c(NC(=O)CN2C[C@H](c3ccc4c(c3)OCO4)[C@@H](C(=O)O)[C@@H]2c2ccc(OC)cc2)c(CC)c1 | 
28 | 26 | 920 | 35 | COc1ccc([C@H]2[C@H](C(=O)O)[C@@H](c3ccc4c(c3)OCO4)CN2CC(=O)Nc2c(C(C)C)cccc2C(C)C)cc1 | 
29 | 1.2 | 340 |  | CCOc1ccc([C@H]2[C@H](C(=O)O)[C@@H](c3ccc4c(c3)OCO4)CN2CC(=O)Nc2c(CC)cccc2CC)cc1 (stereo in doubt; 37) [listing 2 of 2 here] | half-life [4]: 3.1 h; IC50 [5]: 7.9 nM; bioavailability [11]: 37%; AUC [9]: 3400 ng·h/mL
30 | 82 | 33 | 0.4 | COc1ccc([C@H]2[C@H](C(=O)O)[C@@H](c3ccc4c(c3)OCO4)CN2CC(=O)Nc2cc(C)ccc2C)cc1 | 
31 | 830 | 50 | 0.06 | COc1ccc([C@H]2[C@H](C(=O)O)[C@@H](c3ccc4c(c3)OCO4)CN2CC(=O)Nc2ccc(C)c(C)c2)cc1 | 
32 |  |  | 4000 | CCc1cccc(CC)c1NC(=O)CN1C[C@H](c2ccc3c(c2)OCO3)[C@@H](C(=O)O)[C@@H]1c1ccc(OCCOC)cc1 (stereo in doubt; 34) [listing 1 of 2 here] | 
33 | 82 | 15 | 0.2 | CCCc1cccc(CC)c1NC(=O)CN1C[C@H](c2ccc3c(c2)OCO3)[C@@H](C(=O)O)[C@@H]1c1ccc(OC)cc1 | 
34 | 20 | 100 | 5 | COc1ccc([C@H]2[C@H](C(=O)O)[C@@H](c3ccc4c(c3)OCO4)CN2CC(=O)Nc2c(C)cccc2C(C)C)cc1 | 
35 | 81 | 16 | 0.2 | COc1ccc([C@H]2[C@H](C(=O)O)[C@@H](c3ccc4c(c3)OCO4)CN2CC(=O)Nc2cccc(C)c2C)cc1 | 
36 | 1.1 | 4200 |  | CCc1cccc(CC)c1NC(=O)CN1C[C@H](c2ccc3c(c2)OCO3)[C@@H](C(=O)O)[C@@H]1c1ccc(OCCOC)cc1 (stereo in doubt; 34) [listing 2 of 2 here] | 
